Screening data from PubChem BioAssay.
HTRA1 inh: HTRA1 serine protease inhibitors, primary screen, biochemical, fluorescence polarization, HTS | Q92743 | recombinant HTRA1, FP-rhodamine activity-based probe | inhibition, % at 5.96 µM | hit rate 0.5% among 340,000; in the data active means inhibition above about 36%;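 further: 0% = enzyme with DMSO and 100% = wells lacking enzyme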
TDP2 absorb: human TDP2 enzyme inhibitors, primary screen, biochemical, epi absorbance, recombinant enzyme | T5PNP hydrolysis, p-nitrophenol absorbance 415 nm | hit rate 0.34% among 370,000 | Tyrosyl-DNA phosphodiesterase 2 (Homo sapiens), O95551 | inhibition, % at 12.8 µM;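 active means inhibition above the mean of all tested compounds plus 3 SD, set per campaign, cut at about 25% in these data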;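 further: 0% = DMSO with enzyme and 100% = buffer with substrate but no TDP2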
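test system = human TDP2 enzyme | input = TDP2 enzyme at 120 nM final | medium = 50 mM Tris-HCl pH 7.5 with Mg2+, KCl, DTT, BSA | also added = T5PNP substrate, 5 mM | times = 2 h at 37 °C | technique = epi absorbance | benchmarks = high control without enzyme, low control DMSO plus TDP2 | replication = each compound tested once, singlicate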
ABHD4 inh: ABHD4 inhibitors, primary screen, biochemical, fluorescence polarization, mouse | inhibition, % at 8.92 µM | (Lyso)-N-acylphosphatidylethanolamine lipase (Mus musculus), Q8VD66 | hit rate 0.54% among 370,000 | purified mABHD4, FP-Rh probe fluorescence polarization | AID 720543, 2013;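 active means inhibition exceeding the mean over every tested compound plus 3 SD, cut at about 30% in these data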;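 further: 0% = plate median of compound wells and 100% = S159A mutant with DMSO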
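Test system: mABHD4 protein | Buffer or medium: HEPES pH 7.0 buffer, 150 mM NaCl, 0.01% Pluronic F-127 | Probe or stimulus: FP-Rh fluorescent activity-based probe, added after compound pre-incubation | Timing: Pre-incubation 45 min, probe exposure 60 min, at 25 °C | Technique: Fluorescence polarization, excitation 525 nm, emission 598 nm, BODIPY TMR filters | Repeats: Single well per compound (singlicate)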
PAD4 inh: human PAD4 inhibitors, primary screen, biochemical, fluorescence polarization, 1536-well format | hit rate 0.41% among 330,000 | AID 485272, 2010 | recombinant PAD4, RCA probe fluorescence polarization | Protein-arginine deiminase type-4 (Homo sapiens), Q9UM07 | inhibition, % at 6.36 µM;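 active means percent inhibition above a cutoff equal to the mean of all tested compounds plus 3 SD, cut at about 15% in these data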;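 further: 0% = PAD4 with RCA probe and DMSO and 100% = probe without PAD4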
TCR-CD3 inh: inhibitors of human TCR-CD3 interaction, primary screen, biochemical, fluorescence, TAMRA-labeled TCR probe. inhibition, % at 9.4 µM. hit rate 0.37% among 360,000. T-cell receptor (TCR); in the data active means inhibition above about 19%;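 further: recombinant mutant TCR 2C K166C tagged with TAMRA read by polarization; 0% = receptor in buffer alone and 100% = receptor with positive control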
SIAE primary: human SIAE inhibitors, primary screen, biochemical, fluorescence polarization, FP-Rh probe, 1536-well HTS. AID 1053197, 2014. SIAE FP-Rh probe binding. Sialate O-acetylesterase (Homo sapiens), Q9HAT2. hit rate 0.69% among 370,000. inhibition, % at 9.66 µM;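 active means inhibition above a cutoff: mean of compounds within the control limits plus 3 SD of those, cut at about 17% in these data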;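 further: 0% = plate median of compound wells and 100% = probe without SIAE protein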
Target sequence (Q9HAT2 whole entry, looked up): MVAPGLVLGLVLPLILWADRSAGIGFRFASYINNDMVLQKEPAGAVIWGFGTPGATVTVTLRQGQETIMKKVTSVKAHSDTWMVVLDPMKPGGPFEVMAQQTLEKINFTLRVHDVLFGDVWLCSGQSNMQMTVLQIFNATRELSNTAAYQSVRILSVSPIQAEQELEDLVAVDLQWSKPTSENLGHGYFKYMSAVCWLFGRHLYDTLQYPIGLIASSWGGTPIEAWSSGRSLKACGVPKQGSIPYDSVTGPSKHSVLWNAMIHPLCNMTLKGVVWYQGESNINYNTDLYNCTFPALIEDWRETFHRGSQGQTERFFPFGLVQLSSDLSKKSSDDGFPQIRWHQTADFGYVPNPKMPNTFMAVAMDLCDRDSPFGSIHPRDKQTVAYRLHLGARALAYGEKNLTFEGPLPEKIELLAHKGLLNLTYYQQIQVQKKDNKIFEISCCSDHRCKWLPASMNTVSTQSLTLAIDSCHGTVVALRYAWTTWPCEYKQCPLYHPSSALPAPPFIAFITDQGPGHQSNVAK
PAD4 FP conf: human PAD4 inhibitors, confirmation, biochemical, fluorescence polarization. AID 488796, 2010. inhibition, % at 6.36 µM. shares compounds with PAD4 inh. hit rate 28% among 1,200. recombinant PAD4, RCA probe fluorescence polarization;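 active means mean inhibition across replicates above the hit cutoff set by the earlier primary screen, cut at about 15% in these data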;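 further: inhibitors block active-site labeling by the probe so polarization falls; 0% = PAD4 with probe and DMSO and 100% = probe without PAD4 enzyme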
The depositor's hits bear a star; nt = not tested or not shown. The list is not random: actives were taken first. Their share in the collection is about 2%.

SMILES	HTRA1 inh	TDP2 absorb	ABHD4 inh	PAD4 inh	TCR-CD3 inh	SIAE primary	PAD4 FP conf
O=c1[nH]c(=S)[nH]c2c1[C@H](C1CC1)O[C@H](CCc1ccccc1)C2	nt	-6	-2	nt	-5	1	nt
Fc1ccccc1COc1ccc(C(=S)N2CCCC2)cc1	-12	-16	3	5	4	-1	nt
COc1cc(-c2nc(C(=O)NC3CCCCC3)cc3c2[nH]c2ccccc23)cc(OC)c1OC	-81	-7	-7	16*	5	-23	16*
C/C(=N\Nc1cc(C)nc(-c2ccccc2O)n1)c1ccccc1	-26	-4	-8	-1	-2	-8	nt
Cc1nn(Cc2ccc(Cl)cc2Cl)c(C)c1NC(=O)CCl	-1	-4	-2	-4	-3	-5	nt
Cc1nnc(SCCC(=O)Nc2ccc(Cl)cc2)o1	-5	2	3	-1	7	-1	nt
Cc1ccc(C2=NN=C(NC(=O)CSc3nc(C)cc(C)n3)SC2)cc1	nt	-1	4	71*	-1	-3	68*
CCCC(=O)N(Cc1cc(=O)[nH]c2ccccc12)c1cccc(C)c1	-19	5	-5	22*	-1	-3	49*
CCCC(=O)N1CCC1(C)C(=O)Nc1ccc2nc(C)ccc2c1 (centres undefined)	nt	-10	-3	nt	-3	-3	nt
S=C(NNc1ccnc2cc(Cl)ccc12)Nc1ccc(Cl)cc1Cl	7	-14	20	-4	1	19*	nt
O=C1N/C(=C\c2ccc(O)cc2)C(=O)c2ccccc21	-12	nt	nt	30*	nt	nt	-3
COc1ccc(-c2noc3c2-c2nc(-c4ccc(Br)cc4)sc2CC3)cc1	-1	-1	5	102*	7	0	2
COc1cc2c(C#N)c(N3CCOCC3)nc(N)c2c(N)n1	0	-4	3	18*	-9	2	1
Cc1ccccc1OCC(=O)Nc1ccc(N2CCN(C(=O)c3ccco3)CC2)cc1	5	-7	2	-4	7	1	nt
O=C(N1CCc2[nH]c3ccccc3c2C1)C(F)(F)F	0	4	3	58*	-6	4	-3
CCOc1ccccc1/C=N/N1CCN(Cc2ccccc2)CC1	-2	-9	4	2	-2	6	nt
CCCCCCCCNCCS(=O)(=O)NCc1ccc(OC)cc1	-15	3	11	nt	-3	0	nt
C=CCn1cnc2c(nnn2Cc2ccc(F)cc2)c1=O	0	18	2	1	3	7	nt
CCOC(=O)/C(C#N)=C/C=C1\C=Cc2ccccc2N1CC	11	-3	-9	87*	-10	2	19*
O=C(NCCCN1CCOCC1)c1ccc(Cl)cc1Cl	-6	-3	3	15*	-2	8	1
OCCN(CCO)c1ccc(C(c2ccc(Cl)cc2)c2ccc(N(CCO)CCO)cc2Cl)c(Cl)c1	29	-2	18	15*	6	10	5
COc1ccc2c3c(ccc2c1)C(=O)/C(=C/O)CC3	38*	4	27	nt	5	6	nt
Cc1ccc2c(c1)cc(CN(Cc1cccs1)C(=O)c1ccco1)c1nnnn12	0	-1	3	30*	10	-10	0
O=C(CCN1C(=O)/C(=C\c2ccccc2)SC1=S)NNC(=O)c1cccnc1	6	1	-10	3	2	-2	nt
COC(=O)c1cc(C)nc(Sc2ccccc2N)n1	nt	1	-1	68*	2	6	78*
SMILES	HTRA1 inh	TDP2 absorb	ABHD4 inh	PAD4 inh	TCR-CD3 inh	SIAE primary	PAD4 FP conf
Cc1ccc(C(=O)c2c3ccc(C(F)(F)F)cc3nn2CCC(N)=O)cc1	-1	6	0	0	6	2	nt
Nn1c(SCC(=O)Nc2ccccc2-c2ccccc2)nnc1-c1cc(-c2ccc(Cl)cc2)n[nH]1	nt	-10	-21	nt	nt	-10	nt
O=[N+]([O-])c1cc2oc3c(c2c(C=NCc2ccncc2)c1O)CCCC3	50*	nt	nt	nt	nt	nt	nt
Cc1cccc(CC(=O)N2CCOCC2)c1	4	-2	-1	2	-3	-4	nt
C[C@H]1[C@@H](OC(=O)Nc2ccccc2Cl)CC[C@@]23CCCN2C(=O)CCC[C@@H]13	nt	-1	4	nt	nt	2	nt
Cn1nnnc1Sc1ncnc2scc(-c3cc4ccccc4o3)c12	-30	3	-14	16*	-1	-10	13
Cc1cc(=O)oc2c3c(ccc12)OC/C3=N/N	13	-6	26	-1	22*	-7	nt
O=C(c1ccncc1)N1N=C(C2CC2)CC1(O)C(F)(F)F (centres undefined)	2	3	2	24*	1	2	4
CC(C)(C)c1ccc(Cn2nnc3c(=O)[nH]c(C4CCN(C(=O)Cc5cccs5)CC4)nc32)cc1	-46	-4	-9	37*	-1	-1	-6
CC(C)c1ccc(/C=N/n2nnnc2Nc2ccccc2)cc1	-6	1	-10	15*	-11	3	6
CCc1nc2ccc(C(=O)NCCCN3CCCC3=O)cn2c1N(C)C(=O)COc1ccccc1	nt	-2	0	nt	-2	-1	nt
O=C(CSc1nccc(=O)[nH]1)NC1CCCCCC1	-2	4	4	2	5	0	nt
Cc1cc(Nc2ccc(Cl)cc2)nc(NCc2ccccc2)n1	-17	1	17	-5	-1	23*	nt
O=C1CCCCCN1CP(=O)(O)CN1CCCCCC1=O	4	9	1	4	-2	3	nt
O=c1c2ccccc2sn1-c1ccccc1	-13	4	3	36*	-9	4	41*
O=[N+]([O-])c1cccc(-c2cc3cccc[n+]3cc2-c2cccc([N+](=O)[O-])c2)c1	3	-2	0	4	2	1	nt
